Measured values taken from publication PMC6996566 (ChemistryOpen, 2019).
Read-outs that look alike come from different tables or passages of the source.

Legend:
Format in all cases: cell-based, human
HUVEC = assay: In vitro anti‐proliferative assay
Outline: (§1)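 MTT assay: 5×10³ cells per well settled 24 h, then exposed to a concentration series of test compound or DMSO for 48 h. Medium replaced with fresh medium containing 10% MTT (5 mg/mL in PBS) for 4 h at 37 °C. Formazan dissolved in DMSO, absorbance read at 570 nm. Inhibition % = (OD DMSO − OD compound)/(OD DMSO − OD blank)×100, giving IC50.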

Hela = assay: In vitro anti‐proliferative assay; conditions: read-out: Hela (IC50); MTT, 48 h treatment; mean of triplicate determinations
Outline: as §1

A2780 = assay: In vitro anti‐proliferative assay; conditions: read-out: A2780 (IC50); MTT, 48 h treatment; mean of triplicate determinations
Outline: as §1

A2780 cells = assay: Nitrite measurement in vitro; conditions: 100 μM compound, 150 min, Griess reagent
Outline: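 A2780 cells (1×10⁷ per 10 cm dish) were exposed to 100 μM test compound for 150 min, then harvested and lysed in RIPA buffer for 30 min on ice. Lysates were mixed with Griess reagent for 30 min in the dark and read at 540 nm. Nitrite was quantified against a sodium nitrite standard curve, with diluent-treated cells as background. Mean ± SD of three independent experiments.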

3‐Phenylsulfonyl‐4‐hydroxylethoxyl‐1,2,5‐oxadiazole 2‐Oxide [compound 21]
IC50 (HUVEC; read-out: HUVEC (IC50), MTT, 48 h treatment, mean of triplicate determinations): 1.48 µM | IC50 (Hela): 3050 nM | IC50 (A2780): 1920 nM

COc1cc2c(cc1O)CC[C@@H]1[C@@H]2CC[C@]2(C)[C@@H](O)CC[C@@H]12 [compound 3, 2‐methoxyestradiol]
intracellular NO production, presented as nitrite in the cell lysates (A2780 cells): hardly detected | IC50 (HUVEC; Homo sapiens, HUVEC, 48 h, read-out: HUVEC (IC50, μM)): 1.35 µM
